Results reported in ChEMBL document CHEMBL1124824, “Synthesis and biological activity of atrial natriuretic factor analogues: effect of modifications to the disulfide bridge” (J Med Chem, 1990).
Positions of bridges follow the written chain, without caps; N, C: chain ends. Non-standard residues stand in square brackets, D forms with d. Residues, ends and D or L forms follow the SMILES beside them. Asu = N[C@@H](CCCCCC(=O)O)C(=O)O; Mpa = O=C(O)CCS

Legend:
Rattus norvegicus [1] = species: Rattus norvegicus; assay: Compound was tested for the K+ excretion for treated over control animals.; type: functional
Summary of the method: (§1)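 Male Sprague-Dawley rats (300-325 g) under halothane/lidocaine had femoral artery, femoral vein and bladder cannulated. After at least 1 h of recovery in restraint, they received Ringer's (1.2 mL/h), with 10-min urine collections over a 30-min control period. Infusion of 0.5 μg/kg per min for 30 min and a 30-min Ringer's recovery followed. Na+, K+ and Cl- were measured with an electrolyte analyzer, reported as treated minus control μmol/sample. Volume ratio is treated/control over three consecutive 10-min samples, six animals.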

Rattus norvegicus [2] = species: Rattus norvegicus; assay: Compound was tested for the Cl- excretion for treated over control animals.; type: functional; summary of the method: as §1
Rattus norvegicus [3] = species: Rattus norvegicus; assay: Compound was tested for antihypertensive activity in 5/6 nephrectomized rats.; type: functional
Summary of the method: (§2)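 Rats were anesthetized with halothane after skin infiltration with 2% lidocaine, and the femoral artery and vein were cannulated. After recovery, arterial pressure was recorded. A saline control period was followed by i.v. infusion in 30-min steps at 0.1, 0.2, 0.5 and 1.0 μg/kg per min (70 μL/kg per min). Hydralazine (100 μg/kg per min) was given for standardization. ED50 is in nmol/kg per min, from six animals.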

Rattus norvegicus [4] = assay: Compound was tested for diuretic activity and the ratio of urine volume for treated over control animals was reported after infused at a dose of 0.5 ug/kg.; type: functional; summary of the method: as §1
Rattus norvegicus [5] = species: Rattus norvegicus; assay: Compound was tested for the Na+ excretion for treated over control animals.; type: functional; summary of the method: as §1
Rattus norvegicus [6] = species: Rattus norvegicus; assay: Compound was tested for the Cl- excretion for treated over control animals, the electrolytes tested are; type: functional; summary of the method: as §1
Rattus norvegicus [7] = species: Rattus norvegicus; assay: Compound was tested for antihypertensive activity in DOCA nephrectomized rats.; type: functional; summary of the method: as §2
Rattus norvegicus [8] = species: Rattus norvegicus; assay: Compound was tested for the Na+ excretion for treated over control animals, the electrolytes tested are; type: functional; summary of the method: as §1
Rattus norvegicus [9] = species: Rattus norvegicus; assay: Compound was tested for the K+ excretion for treated over control animals, the electrolytes tested are; type: functional; summary of the method: as §1
[10] = biological target: T1, Atrial natriuretic peptide receptor 2 (Bos taurus, UniProt P46197); assay: Binding affinity was determined based on the displacement of [125]r-ANF (99-126) from binding sites on bovine adrenal zona glomerulosa cell membranes (Atrionatriuretic peptide receptor B)
T1 sequence (P46197 whole entry): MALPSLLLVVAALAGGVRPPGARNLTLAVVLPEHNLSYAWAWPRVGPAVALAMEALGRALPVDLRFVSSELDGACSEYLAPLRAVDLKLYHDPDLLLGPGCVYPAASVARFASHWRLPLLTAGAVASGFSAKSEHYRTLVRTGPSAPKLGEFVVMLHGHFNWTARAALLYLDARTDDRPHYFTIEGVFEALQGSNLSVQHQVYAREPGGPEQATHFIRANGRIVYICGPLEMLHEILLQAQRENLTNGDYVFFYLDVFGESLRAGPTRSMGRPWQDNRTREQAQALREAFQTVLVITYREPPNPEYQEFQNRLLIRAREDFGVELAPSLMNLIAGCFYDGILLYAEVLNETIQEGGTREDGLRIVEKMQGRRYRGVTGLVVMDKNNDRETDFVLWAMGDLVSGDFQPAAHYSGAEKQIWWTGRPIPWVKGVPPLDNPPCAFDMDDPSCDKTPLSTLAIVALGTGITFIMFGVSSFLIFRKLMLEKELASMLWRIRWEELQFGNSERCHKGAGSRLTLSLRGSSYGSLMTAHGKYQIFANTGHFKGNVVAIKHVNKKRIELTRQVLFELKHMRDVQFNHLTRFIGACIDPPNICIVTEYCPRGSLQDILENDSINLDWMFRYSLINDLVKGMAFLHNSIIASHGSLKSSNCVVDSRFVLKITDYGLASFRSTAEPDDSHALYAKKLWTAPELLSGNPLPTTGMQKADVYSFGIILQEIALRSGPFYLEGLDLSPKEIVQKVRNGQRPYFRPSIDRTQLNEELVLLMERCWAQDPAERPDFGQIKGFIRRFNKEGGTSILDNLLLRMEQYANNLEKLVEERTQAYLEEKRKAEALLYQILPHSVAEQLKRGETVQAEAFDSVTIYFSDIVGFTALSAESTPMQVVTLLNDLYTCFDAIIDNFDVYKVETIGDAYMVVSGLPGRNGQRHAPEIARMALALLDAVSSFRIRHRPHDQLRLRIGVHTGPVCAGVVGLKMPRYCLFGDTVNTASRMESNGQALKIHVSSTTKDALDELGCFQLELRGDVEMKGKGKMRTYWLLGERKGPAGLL

Oryctolagus cuniculus = species: Oryctolagus cuniculus; assay: Compound was tested for the inhibition of the stimulated contractions of the superfused rabbit thoracic aortic rings.; type: functional, Aorta
Summary of the method: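 Rabbit thoracic aorta rings (4 mm) were held isometrically at 10-g resting tension, superfused and precontracted with phenylephrine. Test peptide was added to the superfusate above the tissue in successively higher doses after each recovery. Doses were based on peptide content. EC50 came from the dose-response curve, mean of three determinations ± SEM.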

[11] = biological target: T2, Atrial natriuretic peptide receptor 3 (Mus musculus, UniProt P70180); assay: Binding affinity was determined based on the displacement of [125]r-ANF (99-126) from binding sites on mouse fibroblasts (NIH 3T3) cells (Atrionatriuretic peptide receptor C).
T2 sequence (P70180 whole entry): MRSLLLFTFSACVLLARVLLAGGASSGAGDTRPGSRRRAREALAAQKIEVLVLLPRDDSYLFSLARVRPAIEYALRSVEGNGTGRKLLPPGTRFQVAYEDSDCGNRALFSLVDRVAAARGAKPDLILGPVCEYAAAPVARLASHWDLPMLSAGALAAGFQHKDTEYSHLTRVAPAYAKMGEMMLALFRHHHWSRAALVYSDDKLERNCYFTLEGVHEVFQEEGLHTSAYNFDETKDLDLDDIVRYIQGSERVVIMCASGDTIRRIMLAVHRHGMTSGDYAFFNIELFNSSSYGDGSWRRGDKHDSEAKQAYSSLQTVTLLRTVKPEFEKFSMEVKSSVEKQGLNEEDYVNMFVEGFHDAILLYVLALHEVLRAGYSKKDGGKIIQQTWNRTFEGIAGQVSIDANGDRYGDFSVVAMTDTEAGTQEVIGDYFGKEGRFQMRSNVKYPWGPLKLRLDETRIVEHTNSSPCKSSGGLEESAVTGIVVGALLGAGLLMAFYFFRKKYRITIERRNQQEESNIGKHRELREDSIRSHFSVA

Row | Structure (SMILES) | Electrolyte excretion (Rattus norvegicus [1]) [uM sample-1] | Electrolyte excretion (Rattus norvegicus [2]) [uM sample-1] | ED50 (Rattus norvegicus [3]) [nM/min/kg] | Ratio (Rattus norvegicus [4]) | Electrolyte excretion (Rattus norvegicus [5]) [uM sample-1] | Electrolyte excretion (Rattus norvegicus [6]) [uM sample-1] | ED50 (Rattus norvegicus [7]) [nM/min/kg] | Electrolyte excretion (Rattus norvegicus [8]) [uM sample-1] | Electrolyte excretion (Rattus norvegicus [9]) [uM sample-1] | IC50 [10] [nM] | EC50 (Oryctolagus cuniculus) [M 50ul-1] | IC50 [11] [nM]
1 | CC[C@H](C)[C@@H]1NC(=O)[C@H](CCCN=C(N)N)NC(=O)[C@H](CC(=O)O)NC(=O)[C@H]([C@@H](C)CC)NC(=O)[C@H](CCCN=C(N)N)NC(=O)CNC(=O)CNC(=O)[C@H](Cc2ccccc2)NC(=O)CCCCC[C@@H](C(=O)N[C@@H](CC(N)=O)C(=O)N[C@@H](CO)C(=O)N[C@@H](Cc2ccccc2)C(=O)N[C@@H](CCCN=C(N)N)C(=O)N[C@@H](Cc2ccc(O)cc2)C(=O)O)NC(=O)CNC(=O)[C@H](CC(C)C)NC(=O)CNC(=O)[C@H](CO)NC(=O)[C@H](CCC(N)=O)NC(=O)[C@H](C)NC(=O)CNC1=O (FGGRIDRIGAQSGLG[Asu]NSFRY-OH; lactam N-16) | 0 | 10 | 5.7 | 2.1 | 4.8 |  |  |  |  |  |  | 
2 | CC[C@H](C)[C@@H]1NC(=O)[C@H](CCCN=C(N)N)NC(=O)[C@H](CC(=O)O)NC(=O)[C@H]([C@@H](C)CC)NC(=O)[C@H](CCCN=C(N)N)NC(=O)CNC(=O)CNC(=O)[C@H](Cc2ccccc2)NC(=O)CCSSC[C@@H](C(=O)N[C@@H](CC(N)=O)C(=O)N[C@@H](CO)C(=O)N[C@@H](Cc2ccccc2)C(=O)N[C@@H](CCCN=C(N)N)C(=O)N[C@@H](Cc2ccc(O)cc2)C(=O)O)NC(=O)CNC(=O)[C@H](CC(C)C)NC(=O)CNC(=O)[C@H](CO)NC(=O)[C@H](CCC(N)=O)NC(=O)[C@H](C)NC(=O)CNC1=O ([Mpa]FGGRIDRIGAQSGLGCNSFRY-OH; disulfide 1-17) |  |  | 1.5 | 1.7 |  | 52.9 | 1.1 | 30.4 | 22.6 | 1.03 | 1.1e-10 | 0.22
